This is an account of results in article PMC8897208 (Acta Pharmaceutica Sinica. B, 2021).

In one assay the target is T1, HDAC7 (Homo sapiens, UniProt Q8WUI4).
T1 sequence (Q8WUI4 1-952): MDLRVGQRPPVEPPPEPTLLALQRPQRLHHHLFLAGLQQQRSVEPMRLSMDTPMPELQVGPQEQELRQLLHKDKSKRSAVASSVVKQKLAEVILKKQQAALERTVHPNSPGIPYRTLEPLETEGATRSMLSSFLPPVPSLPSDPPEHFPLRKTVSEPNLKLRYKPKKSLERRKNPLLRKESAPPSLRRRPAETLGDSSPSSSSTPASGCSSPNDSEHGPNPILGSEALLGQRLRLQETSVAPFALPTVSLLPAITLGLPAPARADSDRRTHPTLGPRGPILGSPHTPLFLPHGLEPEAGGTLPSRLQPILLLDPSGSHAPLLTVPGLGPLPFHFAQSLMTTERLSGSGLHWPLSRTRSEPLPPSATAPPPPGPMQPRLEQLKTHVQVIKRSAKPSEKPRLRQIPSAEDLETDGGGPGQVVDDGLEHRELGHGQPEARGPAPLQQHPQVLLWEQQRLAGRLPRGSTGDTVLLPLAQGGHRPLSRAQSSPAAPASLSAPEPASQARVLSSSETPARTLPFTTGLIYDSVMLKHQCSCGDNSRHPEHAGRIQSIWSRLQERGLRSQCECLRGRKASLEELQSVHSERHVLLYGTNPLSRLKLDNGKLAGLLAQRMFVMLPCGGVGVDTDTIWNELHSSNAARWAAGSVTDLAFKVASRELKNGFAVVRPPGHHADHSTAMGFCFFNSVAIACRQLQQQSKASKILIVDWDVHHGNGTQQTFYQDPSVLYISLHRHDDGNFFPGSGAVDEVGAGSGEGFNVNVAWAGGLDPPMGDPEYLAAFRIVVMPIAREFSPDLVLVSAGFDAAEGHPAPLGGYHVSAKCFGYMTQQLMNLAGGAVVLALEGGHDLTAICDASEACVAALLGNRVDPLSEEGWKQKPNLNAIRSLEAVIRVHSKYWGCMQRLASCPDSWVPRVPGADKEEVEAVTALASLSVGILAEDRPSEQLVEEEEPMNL
Put plainly: HDACs selectivity assay. The class given is biochemical. The gist of the method: (§1)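 Enzyme selectivity panel was run by an outside contract lab to its standard assay protocols. IC50 values came from dose–response fitting of the data points. Each experiment was done independently at least three times.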

Assay [1] concerns the target T2, SIRT6 (Homo sapiens, UniProt Q8N6T7). Put plainly: Fluor de Lys. It counts as biochemical. In short, it runs like this: (§2)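 Recombinant SIRT6 was expressed in E. coli BL21 in LB with 100 μg/mL ampicillin at 37 °C. Expression was induced with 0.5 mmol/L IPTG at OD600 0.8, then grown 18 h at 16 °C and purified by an earlier method.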
Another assay has as its target T3, SIRT3 (Homo sapiens, UniProt Q9NTG7).
T3 sequence (Q9NTG7 1-399): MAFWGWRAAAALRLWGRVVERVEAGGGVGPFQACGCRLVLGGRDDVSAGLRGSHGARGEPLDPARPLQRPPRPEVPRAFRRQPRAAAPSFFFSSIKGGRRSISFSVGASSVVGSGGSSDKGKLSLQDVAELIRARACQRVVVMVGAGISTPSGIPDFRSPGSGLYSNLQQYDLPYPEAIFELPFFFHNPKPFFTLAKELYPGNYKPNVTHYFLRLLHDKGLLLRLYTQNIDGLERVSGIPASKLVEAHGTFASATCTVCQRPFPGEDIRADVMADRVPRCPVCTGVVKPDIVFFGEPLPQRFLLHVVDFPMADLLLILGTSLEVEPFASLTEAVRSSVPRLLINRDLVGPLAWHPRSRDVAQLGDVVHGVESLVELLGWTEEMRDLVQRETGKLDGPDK
The assay can be described thus: HDACs selectivity assay. It counts as biochemical. In short, it runs like this: as §1

Assay [2] has as its target T2, SIRT6. Put plainly: FDL assay of SIRT6 deacetylation on H3K9Ac peptide. It counts as biochemical. The gist of the method:
as §2

In a further assay the target is T4, HDAC11 (Homo sapiens, UniProt Q96DB2).
T4 sequence (Q96DB2 1-347): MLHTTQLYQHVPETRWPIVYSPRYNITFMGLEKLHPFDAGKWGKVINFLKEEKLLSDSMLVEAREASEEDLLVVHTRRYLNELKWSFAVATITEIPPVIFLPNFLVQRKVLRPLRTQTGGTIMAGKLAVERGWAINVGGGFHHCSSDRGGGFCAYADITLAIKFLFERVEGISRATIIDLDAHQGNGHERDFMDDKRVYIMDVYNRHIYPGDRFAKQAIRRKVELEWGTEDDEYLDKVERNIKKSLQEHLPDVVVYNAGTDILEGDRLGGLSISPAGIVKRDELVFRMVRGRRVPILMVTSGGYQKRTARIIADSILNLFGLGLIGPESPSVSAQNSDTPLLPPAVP
The assay can be described thus: HDACs selectivity assay. The class given is biochemical. The gist of the method:
as §1

Assay [3] addresses T2, SIRT6. The assay can be described thus: HPLC assay of SIRT6 deacetylation on H3K9Ac. It counts as biochemical. The settings on record: 50 μmol/L JYQ-42, H3K9Ac peptide.
The test system of the next assay is BXPC-3 cells. The assay can be described thus: ELISA for IL6, IL8 and TNF-α secretion. The class given is cell-based. The settings on record: BXPC-3, 30 ng/mL PMA, 10, 20, 40 μmol/L, 24 h. A general note: ELISA stands for enzyme-linked immunosorbent assay.
A further assay relates to MiaPaCa-2 cells. The assay can be described thus: Western blot of SIRT6 substrates H3K9Ac, H3K18Ac, H3K56Ac. The class given is cell-based. The settings on record: MiaPaCa-2, different concentrations of JYQ-42, Western blot. In short, it runs like this: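 BXPC-3 cells were grown in RPMI1640 and MiaPaCa-2 cells in DMEM, each with 10% FBS and penicillin/streptomycin, at 37 °C under 5% CO2. Both lines were STR-verified. Cells took test compound at 0, 10, 20 or 40 μmol/L for 24 or 48 h and were lysed in 1× SDS loading buffer. Proteins were separated on 12% SDS-PAGE and transferred to PVDF. Blocking used Tris-NaCl pH 7.5 with Tween-20 and 5% milk. Detection was chemiluminescent (HRP), with β-actin as loading control.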
(A western blot detects proteins with antibodies after separation by electrophoresis.)

SMILES strings stand for the structures.

T2 sequence (Q8N6T7 whole entry): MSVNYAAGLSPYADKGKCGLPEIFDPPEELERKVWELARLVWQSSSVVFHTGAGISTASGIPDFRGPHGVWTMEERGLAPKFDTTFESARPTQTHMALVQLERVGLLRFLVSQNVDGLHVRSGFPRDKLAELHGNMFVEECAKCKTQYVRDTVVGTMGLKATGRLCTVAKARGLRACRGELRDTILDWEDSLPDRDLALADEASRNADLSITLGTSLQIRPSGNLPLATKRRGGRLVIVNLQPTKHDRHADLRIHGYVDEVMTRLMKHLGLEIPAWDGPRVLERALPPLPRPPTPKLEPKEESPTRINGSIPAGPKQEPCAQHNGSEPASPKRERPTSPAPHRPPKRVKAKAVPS

Usually IC50 stands for the concentration needed to halve the response being measured. Read a high IC50 as weaker potency in that assay. As for `Nc1nonc1-n1cc(C(=O)N/N=C/c2cc(Cl)cc(C(F)(F)F)c2)nn1` [JYQ-42], the IC50 against HDAC7 was greater than 100 µM; at SIRT6 [1], 2.33 ± 0.17 µM; at SIRT3, greater than 100 µM; at HDAC11, greater than 100 µM. For the same molecule, on SIRT6 [1] (FDL assay, substrate Ac-RHKK-Ac-AMC, 50 μmol/L compound), the “inhibition ratio at 50 μmol/L” value was 85.3%. The Effect entry at SIRT6 [1] (SIRT6 (Table 2)) is recorded as “Inhibition”. Further, on SIRT6 [2], the “inhibition ratio at 50 μmol/L on H3K9Ac” value worked out at 90.7%. The “amount of H3K9-free lysine peptides by HPLC” value on SIRT6 [3] is on record as “decreased prominently”. Further, the “secretion levels of IL6, IL8 and TNF-α” value in the assay with BXPC-3 cells was “blocked the secretion levels”. Also, the “levels of H3K9Ac, H3K18Ac and H3K56Ac” value with MiaPaCa-2 cells is “increased the levels of H3K9Ac, H3K18Ac and H3K56Ac in a dose-dependent manner”.
